# IEC-6 cytotox – cytotoxicity in IEC-6 intestinal epithelial cells, primary screen, cytotoxicity control for KLF5 inhibitor project, cell-based, luminescence; IEC-6 cytotoxicity, luminescence viability; inhibition, % at 5 µM; 290,000 tested, 0.78% active; AID 1825, 2009;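 note: 0% = plate median of test compound wells and 100% = cytotoxic reference compound wells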
# Ba/F3 V617F tox – reduced viability of JAK2V617F-dependent Ba/F3 cells, primary screen, JAK2V617F inhibitor project, cell-based, Ba/F3 EpoR-JAK2V617F, luminescence; ATP luminescence; inhibition, % at 5.6 µM; 220,000 tested, 1.1% active;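 active = inhibition above the campaign mean plus 3 SD over all tested compounds, cut at about 24% in these data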;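 note: cytokine-independent growth of Ba/F3 cells driven by EpoR plus mutant JAK2; 0% = DMSO-treated cells and 100% = JAK inhibitor I control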
# BaF3 tox – parental Ba/F3 cell viability inhibition, counter-screen for JAK2V617F inhibitor project, murine pro-B, CellTiter-Glo luminescence; CellTiter-Glo ATP luminescence; inhibition, % at 5.6 µM; 220,000 tested, 1.1% active; AID 1486, 2009;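 active = inhibition above a per-campaign cutoff, the mean inhibition of all tested compounds plus 3 SD, cut at about 27% in these data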;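 note: 0% = DMSO wells and 100% = JAK Inhibitor I control wells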
# b-catenin transl – modulators of beta-catenin nuclear translocation, primary screen, imaging, HeLa cells, immunofluorescence, high-content; 190,000 tested, 0.3% active; nuclear translocation activity, % at 5 µM; AID 1665, 2009;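 active = nuclear translocation activity above 50% at 5 µM, with a well cell count of 50 or more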;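 note: per-cell ratio of nuclear to cytoplasmic median beta-catenin stain intensity; plate controls were DMSO negative control for no effect and GSK-3 inhibitor IX positive control for full effect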
#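 Technique: fluorescence imaging of beta-catenin antibody stain plus DAPI / Material: human HeLa cell line / Incubation: compound treatment 24 h, 37°C, 5% CO2 / Read-out basis: % activation of per-cell nuclear versus cytoplasmic median beta-catenin signal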
# MT stabilize HCS – microtubule stabilizers in HeLa cells, primary screen, imaging, high-content imaging | HeLa tubulin immunostaining HCS, 24 h; share of cells brighter than vehicle mean+2SD | % tubulin-high responders, % at 10 µM | 200,000 tested, 0.83% active | AID 2205, 2009;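 active = plate Z-score above 3 for both tubulin-high and condensed-nucleus cell shares, with cell loss under 80%, at 10 µM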;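 note: anti alpha tubulin signal scored within the nucleus-defined area of each cell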
# KLF5 inhibitor – KLF5 expression inhibitors, primary screen, DLD-1 cells, luminescence | DLD-1 KLF5 promoter-luciferase reporter | inhibition, % at 5 µM | 290,000 tested, 0.23% active;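 active = inhibition above a per-plate limit of that plate's mean compound inhibition plus 3 SD, cut at about 60% in these data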;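 note: 0% = DMSO wells and 100% = LY294002 at 200 µM; higher means less KLF5 promoter-driven luciferase light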
# IEC-6 tox confirm – cytotoxic compounds in IEC-6 epithelial cells, confirmation, cytotoxicity control, cell-based, luminescence. shares compounds with IEC-6 cytotox. IEC-6 rat intestinal epithelial viability. inhibition, % at 5 µM. 1,900 tested, 63% active. AID 1907, 2009;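 note: 0% = vehicle and 100% = reference cytotoxic drug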
# * marks the source's active call; other numbers are inactive results; / = no result given. Hits are enriched below; roughly 2.1% of the tested compounds scored in any of these assays. Cut-off read from the data, not from the text of the source, unless noted: active = inhibition above about 22%; inactive = the rest.
SMILES,IEC-6 cytotox,Ba/F3 V617F tox,BaF3 tox,b-catenin transl,MT stabilize HCS,KLF5 inhibitor,IEC-6 tox confirm
CC(C)[C@H](NC(=O)c1ccccc1Cl)C(=O)Nc1nc(-c2ccccn2)cs1,40*,0,12,1,3,27,40*
Cc1cccc2c(C(=O)N3CCN(c4ccccn4)CC3)cc(-c3cccc(Br)c3)nc12,29*,/,/,/,/,0,6
O=C(Nc1nc2ccc(S(=O)(=O)N3CCCC3)cc2s1)C1CCCCC1,70*,82*,79*,3,34*,36,56*
O=C(O)CCCCCCCCc1cn(Cc2ccc(C(=O)c3ccccc3)cc2)nn1,72*,/,/,/,/,-27,24*
CC1(C)C2CCC1(C)C(NC1=NCCC1)C2 (configuration not stated),1,4,4,-5,3,-15,/
O=C(NNc1ccccn1)C(c1ccccc1)c1ccccc1,-1,5,9,0,2,-33,/
CCOc1cc(/C=C2\CN(C)C/C(=C\c3ccc(O)c(OCC)c3)C2=O)ccc1O,88*,/,/,/,/,33,38*
Cc1occc1C(=O)N/N=C/c1ccc(-c2ccccc2)cc1,28*,/,/,/,/,-15,31*
CCCOc1ccc(CNC(=O)c2ccc3c(c2)N(CC)CCS3)cc1,0,/,/,/,/,-22,/
Cc1ccc(Sc2ccc(NC(=O)CCl)cc2)cc1C,18,9,12,3,2,-13,/
CCn1c(CCNC(=O)c2cccs2)nnc1SCC(=O)NC1CCCCC1,25*,6,2,/,5,-28,5
CCOC(=O)[C@@H]1[C@H]2COc3cc(OC)ccc3[C@@H]2N2C(=O)N(c3ccc(C(F)(F)F)cc3)C(=O)[C@]12C,-3,/,/,/,/,-10,/
O=C(Nc1cccc(Cl)c1)Nc1cccc(C(=O)O)c1,-6,0,-2,-1,/,6,/
Cc1sc2ncnc(N3CCCC(C)C3)c2c1C (configuration not stated),4,4,6,-5,9,9,/
COCCOC(=O)c1[nH]c2c(c1C)C(=O)CC(c1ccc(OC)c(OC)c1)C2 (configuration not stated),2,/,/,/,/,-27,/
CCO[C@@H]1OC(C(=O)Nc2ccccc2)=C[C@H](c2coc3ccccc3c2=O)[C@H]1CCCO,25*,6,-4,-2,1,-22,5
Cc1ccc(-c2cc(C(=O)N/N=C/c3c[nH]c4ccccc34)[nH]n2)cc1,43*,57*,58*,12,17*,14,52*
COc1ccc(-c2cc(=O)c3c(OC)c(OC)c(OC)c(OC)c3o2)cc1OC,1,4,-4,0,3,-19,/
CC(C)c1ccc(NC(=O)C(c2ccccc2)N2CCN(C(=O)c3ccco3)CC2)cc1 (configuration not stated),46*,-2,6,-2,4,-53,16
Cc1ccn2cc(-c3ccc(O)c(O)c3)nc2c1,23*,/,/,/,/,-58,13
Cc1cccc(C)c1NC(=S)N(CCCN1CCOCC1)Cc1cccnc1,2,-1,2,-1,2,-24,/
COc1cc2ncnc(NCc3cc(F)ccc3F)c2cc1OC,37*,/,/,/,/,4,21
CCc1nnc(NC(=O)c2csc3c2CCC(C)C3)s1 (configuration not stated),0,-2,2,-1,1,-1,/
CCOC(=O)/C(=N\Nc1ccc(Br)cc1)N1CCN(c2ccccc2OC)CC1,4,-3,-1,-1,3,8,/
CN(C)C(=O)COC(=O)c1ccccc1Nc1ccc(SC(F)F)cc1,45*,4,10,-2,3,-88,37*
SMILES,IEC-6 cytotox,Ba/F3 V617F tox,BaF3 tox,b-catenin transl,MT stabilize HCS,KLF5 inhibitor,IEC-6 tox confirm
CC(=O)Nc1ccccc1OCC(=O)c1cc(C)n(Cc2cccs2)c1C,26*,62*,82*,/,4,-51,15
COC(=O)c1ccc(Cl)c(NS(=O)(=O)c2ccc3c(c2)OCCO3)c1,28*,3,4,/,39*,45,2
Cc1nn(Cc2noc(C(=O)NC3CCC(C)CC3)n2)c(C)c1Br (configuration not stated),35*,/,/,/,/,-16,24*
COc1ccc(Cl)cc1NC(=O)NC1CCCCC1,-7,-4,6,/,1,-32,/
Cc1ccc(-c2noc(CCC(=O)NCC3CCCO3)n2)cc1 (configuration not stated),-1,-1,0,0,4,-36,/
Cc1ccc(N(C)S(=O)(=O)c2cc(-c3cnc(C4CC4)o3)ccc2C)cc1,3,/,/,/,/,2,/
COc1cc(/C=N/NS(=O)(=O)c2ccc(C)cc2)ccc1OCc1cccc(C(=O)O)c1,-5,-1,0,1,4,34,/
Cc1ccc(NS(=O)(=O)c2ccc(NC(=O)C3CC3)cc2)c(C)c1,-2,/,/,/,/,-11,/
O=C(Nc1ccc(-c2nc3ccc(NC(=O)c4cccs4)cc3[nH]2)cc1)c1cccs1,53*,98*,102*,2,3,-82,43*
COc1ccc(-c2nc3ccccc3n2Cc2ccc(C)cc2)cc1,7,2,6,1,2,-18,/
COc1cc(C(=O)Nc2ccc3ccccc3c2)cc(OC)c1OC,78*,/,/,/,/,43,59*
CN1CCc2nc(NC(=O)COc3ccc4ccccc4c3)sc2C1,38*,9,8,2,3,-14,18
COc1ccc(-n2nnnc2-c2ccccc2)cc1,52*,80*,68*,/,36*,38,50*
CC(C)c1ccc2c(c1)[C@H]1OCC[C@H]1[C@@H](c1cccs1)N2,26*,41*,54*,36,20*,8,66*
CCC1CCCCN1C(=O)c1cc(COc2ccc3ncccc3c2)on1 (configuration not stated),23*,68*,68*,2,1,0,15
Cc1ccc(NC(=O)COC(=O)[C@@H]2CCCN2C(=O)c2cccs2)cc1S(=O)(=O)N(C)C,-3,-2,-1,-1,/,-7,/
Cc1ccc(Cl)c(OCC(=O)OCC(=O)NC2CCCc3ccccc32)c1 (configuration not stated),0,2,1,0,5,17,/
Cc1cccc(NC(=O)c2ccc(N3C(=O)C4C5C=CC(C6CC56)C4C3=O)cc2)c1 (configuration not stated),23*,/,/,/,/,-34,12
COc1ccc(N(C(=O)Cc2cccs2)C(C(=O)NC2CCCC2)c2ccncc2)cc1OC (configuration not stated),2,/,/,/,/,2,/
CSc1nc2ccsc2c(=O)n1-c1ccccn1,3,0,0,-2,2,-4,/
Cc1cc(C(C)(C)C)cc(C)c1C[n+]1ccc2ccccc2c1,28*,/,/,/,/,-21,22*

# Screens (PubChem)
